In paper PMC12010439 (Cell, 2024):

How the values were obtained:
[1] = test system: T cells of HLA-A*02 healthy donors; assay: IFN-γ ELISpot assay; format: cell-based, human
UCEC tumors = settings: cited from earlier work
[2] = test system: eight cell lines representing different cancer types; assay: Drug response viability assay; format: cell-based; settings: 48 h
[3] = test system: HT29 colon cancer cell line xenografts; assay: HT29 colon cancer cell line xenograft treated with alvespimycin; format: in vivo, BALB/c nude mice; settings: alvespimycin 50 mg/kg intraperitoneally daily, N = 9
Summary of the method: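 Female BALB/c nude mice, 4–6 weeks old, received 5×10^6 HT29 cells in 100 μL PBS subcutaneously in the dorsal flank. On day 0 they were randomised to vehicle (2% DMSO in PBS) or test compound at 50 mg/kg i.p. daily, N = 9 per group, and sacrificed 7 days later. Tumours were measured by caliper every 1–3 days; volume = (width)2 × length × 0.52; mean ± sd.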

[4] = CD8+ T cell cultures of donor US1 with HLA-A*02:11, peptide 12.5 μg/mL, about 16 hrs (BCM)
[5] = donor CN1 with HLA-A*02:01, peptide 10 μg/mL, 20h co-culture (Fudan)

For CILESLFRAV [PEP4], the “T cell reactivity, IFN-γ ELISpot” value [1, 4] was “strong reactivity”.

In the case of O=C1c2c(O)ccc(O)c2C(=O)c2c(NCCNCCO)ccc(NCCNCCO)c21 [mitoxantrone], the clinical activity (UCEC tumors; UCEC tumors among unselected patients) is listed as “lack clinical activity”.

For CO[C@H]1/C=C\C=C(/C)C(=O)NC2=CC(=O)C(NCCN(C)C)=C(C[C@@H](C)C[C@H](OC)[C@H](O)[C@@H](C)/C=C(\C)[C@@H]1OC(N)=O)C2=O [alvespimycin], the IC50 [2] was < 1000 nM and the tumor regression [3] was “began to induce tumor regression after seven days of treatment”.

In the case of C=CCNC1=C2C[C@@H](C)C[C@H](OC)[C@H](O)[C@@H](C)/C=C(\C)[C@H](OC(N)=O)[C@@H](OC)/C=C\C=C(/C)C(=O)NC(=CC1=O)C2=O [tanespimycin], the IC50 [2] is reported as < 1000 nM.

With FSYAWPFYNPV [PEP28] the “T cell reactivity, IFN-γ ELISpot” value [1, 5] was “strong reactivity”.

For MMGLYDGMEHL [PEP17], the “T cell reactivity, IFN-γ ELISpot” value [1, 4] was “strong reactivity”.

With YLVERQLQEI [PEP40] the “T cell reactivity, IFN-γ ELISpot” value [1, 5] was “strong reactivity”.

For COc1cccc2c1C(=O)c1c(O)c3c(c(O)c1C2=O)C[C@@](O)(C(=O)CO)C[C@@H]3O[C@H]1C[C@H](N)[C@H](O)[C@H](C)O1 [doxorubicin], the overall response rate (UCEC tumors; unselected UCEC patients) is listed as 16%.
